Hits are enriched below; roughly 6.8% of the tested compounds scored in any of these assays.
HSF1 inhib – HSF1 inhibition; NIH3T3-HGL HSE-luciferase, MG132-induced, luminescence 8 h; stronger effect = lower value; activity change, negative = inhibition, % at 7.5 µM (by protocol); 0.77% of 300,000 active;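 active means more than half of replicate wells show activity change below -50%, luminescence cut by over half; inconclusive means some wells, but at most half, below -50%; inactive means no replicate well below -50%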;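 further: luciferase reports HSF-1 transcriptional activity via heat shock element; 0% = median of DMSO wells and -100% = zero luminescence signal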
HSF1 activator – increases HSF-1 driven luciferase reporter signal; AID 504408; NIH3T3-HGL HSF-1 luciferase reporter, MG132, 8 h; 100% = twice DMSO control signal; activation, % at 9 µM; 1.7% of 300,000 active;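 active means mean replicate activation of at least 50% with a set share of replicates each reaching 50%; inconclusive means only one of those two conditions met; inactive means mean below 50% and too few replicates reaching it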;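 further: 0% = median of the neutral control wells and 100% = twice that signal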
ALR H2O2 inh – blocks human ALR sulfhydryl oxidase activity; purified ALR, DTT oxidation, H2O2 HRP-luminol luminescence; 3.8% of 290,000 active; inhibition, % (test concentration not listed); P55789;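 active means mean replicate inhibition above about 79%, with every replicate also reaching it, limit read from the data; inconclusive means only one of the two criteria met; inactive means mean below limit and not every replicate reaching it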
Target sequence (P55789 whole entry, looked up): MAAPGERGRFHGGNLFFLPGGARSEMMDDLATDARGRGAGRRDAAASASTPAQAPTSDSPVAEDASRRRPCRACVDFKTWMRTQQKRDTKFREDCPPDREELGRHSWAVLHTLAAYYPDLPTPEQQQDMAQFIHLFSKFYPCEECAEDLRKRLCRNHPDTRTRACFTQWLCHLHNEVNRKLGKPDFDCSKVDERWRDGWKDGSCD
HCV core dimer – blocks dimerization of HCV core protein. 0.33% of 300,000 active. TR-FRET GST/Flag-core106 dimerization, 1536-well. AID 1899. inhibition, % at 5 µM;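 active means inhibition above the mean of all tested compounds plus 3 SD, set per screening campaign, cut at about 45% in these data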
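Material: GST/Flag-tagged HCV core106 proteins. Incubation: 4 h, 22.5 °C incubation. Read-out basis: inhibition (%) from 671 over 617 nm ratio. Measured by: TR-FRET, excitation 340 nm, emission 617 and 671 nm.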
PHOSPHO1 block – blocks human PHOSPHO1 phosphatase activity; Q8TCT1; recombinant PHOSPHO1, absorbance phosphatase assay; inhibition, % at 13.3 µM; 1.1% of 290,000 active; AID 1565; in the data active means inhibition above about 60%
Target sequence (Q8TCT1 whole entry, looked up): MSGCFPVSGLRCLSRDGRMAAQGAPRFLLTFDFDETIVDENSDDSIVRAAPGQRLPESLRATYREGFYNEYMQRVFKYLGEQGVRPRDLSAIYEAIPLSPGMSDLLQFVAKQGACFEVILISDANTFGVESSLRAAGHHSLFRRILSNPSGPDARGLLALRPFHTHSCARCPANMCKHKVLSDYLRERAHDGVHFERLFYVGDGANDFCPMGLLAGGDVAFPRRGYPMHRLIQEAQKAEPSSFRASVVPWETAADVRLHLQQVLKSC
AI-2 QS modul – modulators of Vibrio harveyi AI-2 quorum sensing system | Vibrio harveyi JMH597 AI-2 luminescence/OD600 ratio, 9 h; stronger effect = lower value; strain lacks LuxN and CqsS sensors; 0 = neutral-control median | 0.4% of 300,000 active | AID 2094 | activity change, % at 7.5 µM; in the data active means activity change below about -75%, passing the limit was not always enough; inconclusive means no clear call, values can overlap the other calls;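 further: luminescence divided by OD600 gain over 9 h not by final OD600 alone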
Active calls of the source: *.

Results for CCOCCCN(C(=O)CNC(=O)c1ccco1)C(C(=O)NC1CCCC1)c1cccc(OC)c1 (stereo unspecified) ?
HSF1 inhib: 27; HSF1 activator: 43; HCV core dimer: 6; PHOSPHO1 block: 36; AI-2 QS modul: 3

Results for CC(=O)N1CCN(C(=O)COC(=O)/C=C/c2ccc(C(F)(F)F)cc2)CC1 ?
ALR H2O2 inh: -3

What do the screens show for `CC(C)(C)c1ccc(Cn2c(=N)n(CC(O)c3ccco3)c3ccccc32)cc1` (stereo unspecified)?
HSF1 inhib: 24; HSF1 activator: 56*; HCV core dimer: -6; PHOSPHO1 block: 41; AI-2 QS modul: 18

What do the screens show for `O=C(COC(=O)c1cccnc1)Nc1cccc(Cl)c1`?
HSF1 inhib: -11; HSF1 activator: 2; HCV core dimer: 13; PHOSPHO1 block: -3; AI-2 QS modul: inconclusive

How did Cc1cc(NCCCN2CCOCC2)n2nc(C)c(-c3ccc(F)cc3)c2n1 do in these assays?
HSF1 inhib: -3; HSF1 activator: -1; ALR H2O2 inh: 98*; HCV core dimer: 7; PHOSPHO1 block: 1; AI-2 QS modul: 15

How did O=C(c1ccc(NC(=S)NCc2ccco2)cc1)N1CCOCC1 do in these assays?
HSF1 inhib: 0; HSF1 activator: 9; ALR H2O2 inh: -19; HCV core dimer: -2; PHOSPHO1 block: 24; AI-2 QS modul: 8

How did COC(=O)Nc1ccc2c(c1)N(C(=O)CCN1CCN3CCCC3C1)c1ccccc1S2 (stereo unspecified) do in these assays?
HSF1 inhib: 25; HSF1 activator: 48; ALR H2O2 inh: 16; HCV core dimer: -3; PHOSPHO1 block: 66*; AI-2 QS modul: -5

What do the screens show for `CSc1ncccc1C(=O)N1CCCC(C(=O)c2cc(F)ccc2F)C1` (stereo unspecified)?
HSF1 inhib: 14; HSF1 activator: 23; ALR H2O2 inh: -2; HCV core dimer: -3; PHOSPHO1 block: 44; AI-2 QS modul: 18

Results for CCn1c(SCC(=O)Nc2nc(-c3ccc(C)cc3)cs2)nnc1-c1ccccc1 ?
HSF1 inhib: 8; HSF1 activator: 8; ALR H2O2 inh: 4; HCV core dimer: 1; PHOSPHO1 block: 22; AI-2 QS modul: 19

How did Cc1ccc(NC(=O)Cc2nc(CN(C)CC(=O)Nc3ccc(C)cc3)cs2)cc1 do in these assays?
ALR H2O2 inh: -4

Results for Cc1ccc(Sc2ncccc2C(=O)NCc2cc([N+](=O)[O-])ccc2O)cc1C ?
HSF1 inhib: 0; HSF1 activator: 11; ALR H2O2 inh: 89*; PHOSPHO1 block: 3; AI-2 QS modul: 11

How did CCOc1cc(/C=N/NC(=O)Nc2ccccc2)ccc1O do in these assays?
HSF1 inhib: 9; HSF1 activator: 16; ALR H2O2 inh: 99*; HCV core dimer: -8; PHOSPHO1 block: 8; AI-2 QS modul: 31

Results for N#Cc1c2n(c3c(=O)n(Cc4ccccc4)cnc13)CCCC2 ?
HSF1 inhib: 4; HSF1 activator: 41; ALR H2O2 inh: 84*; HCV core dimer: 0; PHOSPHO1 block: -3; AI-2 QS modul: -7

What do the screens show for `Cc1ccc(SCC(=O)Nc2ccc(-c3nnc(-c4ccco4)o3)cc2)cc1`?
HSF1 inhib: 44; HSF1 activator: 78*; ALR H2O2 inh: -15; HCV core dimer: 9; PHOSPHO1 block: -30; AI-2 QS modul: 9

Results for CCC(=O)c1c[nH]c(C(=O)N2CCOCC2)c1 ?
HSF1 inhib: -4; HSF1 activator: -4; ALR H2O2 inh: -3; HCV core dimer: 1; PHOSPHO1 block: 24; AI-2 QS modul: 11

How did O=C(CCc1ccccc1)Nc1cccc([N+](=O)[O-])c1 do in these assays?
HSF1 inhib: -76*; HSF1 activator: -82; ALR H2O2 inh: -4; HCV core dimer: -1; PHOSPHO1 block: 34; AI-2 QS modul: -21

What do the screens show for `NC(=O)C1CCN(C(=O)COc2ccc(Nc3ccccc3)cc2)CC1`?
HSF1 inhib: 0; HSF1 activator: 10; ALR H2O2 inh: 99*; HCV core dimer: -4; PHOSPHO1 block: 39; AI-2 QS modul: 8

How did O=c1c2ccccc2oc2ccc(-c3ccc4cc[nH]c4c3)cc12 do in these assays?
ALR H2O2 inh: 1

How did CN(C)c1cccc2c(/C=N/O)ccc(N(C)C)c12 do in these assays?
HSF1 inhib: -7; HSF1 activator: -12; ALR H2O2 inh: 89*; HCV core dimer: 1; PHOSPHO1 block: 12; AI-2 QS modul: 11

Results for COc1ccc(C(=O)CSc2nnc(CNC(=O)c3ccc(S(=O)(=O)N(C)C)cc3)o2)cc1 ?
HSF1 inhib: -6; HSF1 activator: -3; ALR H2O2 inh: 98*; HCV core dimer: 3; PHOSPHO1 block: 19; AI-2 QS modul: 2

How did O=C(CC(Sc1ccc(Br)cc1)C(=O)O)c1ccc(F)cc1 (stereo unspecified) do in these assays?
HSF1 inhib: -6; HSF1 activator: -28; HCV core dimer: 1; PHOSPHO1 block: 6; AI-2 QS modul: 1

What do the screens show for `Cc1cc(NC(=O)CSc2c(C)[nH]c3ccccc23)no1`?
HSF1 inhib: -5; HSF1 activator: -1; ALR H2O2 inh: 95*; HCV core dimer: -15; PHOSPHO1 block: -14; AI-2 QS modul: 14

Results for Cc1cccc(N2CCN(C(=O)c3ccc(CS(=O)Cc4cccc(Cl)c4)o3)CC2)c1C (stereo unspecified) ?
HSF1 inhib: 6; HSF1 activator: 32; ALR H2O2 inh: 100*; HCV core dimer: 0; PHOSPHO1 block: 24; AI-2 QS modul: 26

What do the screens show for `CCOc1ccc(OCc2cccc(C(=O)N3CCCC3)c2)cc1`?
HSF1 inhib: -51*; HSF1 activator: -60; ALR H2O2 inh: -2; HCV core dimer: 4; PHOSPHO1 block: -7; AI-2 QS modul: 19

Results for Cc1cc(C(=O)CN2C(=O)NC3(CCCc4ccccc43)C2=O)c(C)n1Cc1ccccc1 (stereo unspecified) ?
HSF1 inhib: -4; HSF1 activator: 21; ALR H2O2 inh: 31; HCV core dimer: 29; PHOSPHO1 block: -25; AI-2 QS modul: -15

Results for COc1cc(/C=C2\CC(C(C)(C)C)C/C(=C\c3cc(OC)c(OC)c(OC)c3)C2=O)cc(OC)c1OC (stereo unspecified) ?
HSF1 inhib: 41; HSF1 activator: 53*; ALR H2O2 inh: 8; HCV core dimer: 1; PHOSPHO1 block: 3; AI-2 QS modul: -1

What do the screens show for `Cn1cc([N+](=O)[O-])c(C(=O)NC2CCCCCCC2)n1`?
HSF1 inhib: -7; HSF1 activator: -7; ALR H2O2 inh: -4; HCV core dimer: -5; PHOSPHO1 block: 8; AI-2 QS modul: 29

What do the screens show for `O=C(O)C1C2CCC(O2)C1C(=O)Nc1ccc(F)cc1` (stereo unspecified)?
HSF1 inhib: 3; HSF1 activator: -4; ALR H2O2 inh: -6; HCV core dimer: -5; PHOSPHO1 block: 39; AI-2 QS modul: 23
